Screening data: PubChem BioAssay, several laboratories
VIM-2 inh = inhibitors of Pseudomonas aeruginosa VIM-2 metallo-beta-lactamase; AID 1527; inhibition, % at 5.6 µM; hit rate 0.89% among 290,000; purified VIM-2, nitrocefin hydrolysis, epi-absorbance fluorescence;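 active means inhibition above the mean of all tested compounds plus 3 SD, cutoff set per screening run, cut at about 7.5% in these data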;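 further: red hydrolysis product quenches plate fluorescence so inhibitors raise well fluorescence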
CRFBP-R2 agonist = agonists of human CRF-binding protein/CRF-R2 receptor complex. HEK293 CRF-R2/CRF-BP, calcium dye fluorescence (FLIPR); percent of saturating CRF peptide response. activation, % at 13.2 µM. hit rate 0.46% among 350,000;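 active means activation of at least 50%, plus an integration ratio under a set limit after plate pattern correction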
IMP-1 inhibitor = inhibitors of Pseudomonas aeruginosa IMP-1 metallo-beta-lactamase | purified IMP-1, nitrocefin hydrolysis, epi-absorbance fluorescence | inhibition, % at 5.6 µM | hit rate 0.45% among 290,000;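 active means inhibition above the mean plus 3 SD of all compounds in the same screening run, cut at about 4.5% in these data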
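Material – recombinant IMP-1 enzyme, purified · Amount – IMP-1 0.2 nM before substrate addition · Medium – HEPES buffer pH 7.1 with ZnSO4 and Brij 35 · Timing – 25 °C, 15 min preincubation, 25 min reaction · Measured by – plate fluorescence quenching by hydrolysis product, ex 480/em 530 nm · Read-out – percent enzyme inhibition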
TRPML3 ag = agonists of human TRPML3 channel. AID 1448. Q8TDD5. HEK293 TRPML3-YFP, Fluo-8 calcium fluorescence; 100% = the carbachol control signal. hit rate 0.29% among 220,000. activation, % at 3 µM;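 active means activation above its plate's cutoff, the mean activation of the plate's test wells plus 3 SD, cut at about 12% in these data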
Target sequence (Q8TDD5 whole entry, looked up): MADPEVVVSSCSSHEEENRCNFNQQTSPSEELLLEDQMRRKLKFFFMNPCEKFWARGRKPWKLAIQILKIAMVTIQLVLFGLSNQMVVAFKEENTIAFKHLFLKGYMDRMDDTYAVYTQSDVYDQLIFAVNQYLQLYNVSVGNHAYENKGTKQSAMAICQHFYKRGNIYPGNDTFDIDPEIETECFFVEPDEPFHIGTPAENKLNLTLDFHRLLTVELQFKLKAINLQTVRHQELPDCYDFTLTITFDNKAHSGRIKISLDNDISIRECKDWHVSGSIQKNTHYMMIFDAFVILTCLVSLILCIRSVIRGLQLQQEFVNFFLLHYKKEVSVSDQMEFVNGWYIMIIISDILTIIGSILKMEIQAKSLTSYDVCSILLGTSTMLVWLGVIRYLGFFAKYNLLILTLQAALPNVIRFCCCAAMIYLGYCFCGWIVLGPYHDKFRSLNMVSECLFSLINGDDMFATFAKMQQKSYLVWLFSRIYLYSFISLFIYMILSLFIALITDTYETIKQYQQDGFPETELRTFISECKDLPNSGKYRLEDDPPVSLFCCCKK
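Test system: HEK293 cells stably carrying human TRPML3-YFP; Doses: single dose, 3 µM final nominal compound, 0.3% DMSO final; Schedule: dye loading 1 h 37 °C then 30 min ambient, 125 s read; Technique: Fluo-8 calcium fluorescence; Benchmarks: high control carbachol 87 µM, low control DMSO.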
zfTRPN1 agonist = agonists of zebrafish TRPN1 channel | hit rate 0.18% among 220,000 | HEK293 zebrafish TRPN1-YFP, Fluo-8 calcium fluorescence; 100% = response to 87 µM carbachol | activation, % at 3 µM;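 active means activation above its plate's cutoff, the mean activation of test wells on that plate plus 3 SD, cut at about 19% in these data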
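Assay system: Zebrafish TRPN1-YFP in HEK293 cells | Incubation: Dye loading 1 h at 37 °C, then 30 min room temperature | Measured by: Kinetic Fluo-8 fluorescence, ex 470-495, em 515-575 nm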
CRFR2-BP antag = CRF-BP/CRF-R2 complex antagonism; hit rate 0.59% among 350,000; inhibition, % at 11.8 µM; HEK293 CRF-R2/CRF-BP, CRF-induced calcium fluorescence;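 active means inhibition of the ligand-induced calcium signal above about 50% at the single tested concentration, limit read from the data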
A number is an active result; n = inactive; x = no result given. Only some compounds are listed: those with a hit (about 2.1% of all), similar ones and a draw of the others.

SMILES	VIM-2 inh	CRFBP-R2 agonist	IMP-1 inhibitor	TRPML3 ag	zfTRPN1 agonist	CRFR2-BP antag
Cc1ccc(N(Cc2ccccc2)C(=O)c2cc(S(=O)(=O)N3CCOCC3)ccc2C)cc1	x	n	x	x	x	n
COc1ccc(NC(=O)CCS(=O)(=O)c2ccc3c(c2)CCN3C(C)=O)cc1	n	n	n	x	x	n
Cc1ccc(NC(=O)CSc2nc3ccccc3c(=O)n2CCCC(=O)NCCCN2CCOCC2)cc1	n	n	n	n	n	72
COc1ccc(Cl)cc1Nc1nc(NCCO)nc(N2CCCC2)n1	n	n	n	n	n	n
NS(=O)(=O)c1ccc(NC(=O)COc2ccc(S(=O)(=O)N3CCCC3)cc2)cc1	n	n	n	x	x	n
O=C(NNC(=S)NC(=O)c1ccc(Br)cc1)c1ccc([N+](=O)[O-])cc1	n	94.6	n	x	x	n
CN(C)CCOC(=O)CCCCCCCCC(=O)OCCN(C)C	n	n	n	n	n	n
O=C(O)c1ccccc1C(=O)Nc1ccc(Oc2cccc3ccccc23)cc1	n	126	n	n	n	n
C[C@@H]1CNC(=O)c2c(C(=O)NCC(=O)OC(C)(C)C)ncn21	x	n	x	x	x	n
Cc1cc(CN2CCC(n3nccc3NC(=O)c3ccccc3Cl)CC2)cc(C)c1O	n	n	n	x	x	n
Clc1ccc(CSc2nnc([C@@H]3CCCN3)o2)cc1Cl	n	n	n	n	n	n
O=C(Nc1ccccc1Cc1ccccc1)c1ccccc1NS(=O)(=O)c1ccc(Cl)s1	n	n	n	n	19	105
COc1ccccc1NC(=O)CNC(=O)c1ccc(Br)o1	n	n	n	x	x	n
CCn1c(=S)sc2c(=O)n(CC(=O)NCCCc3ccccc3)c(C)nc21	n	n	12	x	x	n
CCOC(=O)CC(=O)CSc1nc(-c2cccnc2)ccc1C#N	n	n	5.3	n	n	n
Oc1c(Br)cc(Br)cc1/C=N/n1c(-c2ccccc2)n[nH]c1=S	n	n	22	x	x	n
O=C(CCOc1cccc(Br)c1)Nc1ccc(F)c(S(=O)(=O)N2CCOCC2)c1	x	n	x	x	x	n
C/C(=N\O)c1noc(C)c1C(=O)Nc1nccs1	12	n	n	x	x	n
COC(=O)C(/C=N/OCc1ccc([N+](=O)[O-])cc1)NC(=O)c1cccc(Cl)c1 (stereo not drawn)	n	n	n	n	20	n
CC1(C)C[C@H]2C3=CCC4[C@@]5(C)CC[C@H](O)[C@@](C)(CO)C5CC[C@@]4(C)[C@]3(C)C[C@@H](O)[C@@]2(CO)[C@@H](O)[C@@H]1O (stereo partly drawn)	x	n	x	x	x	n
O=C(NNC(=S)NC(=O)c1ccccc1Cl)c1cccc([N+](=O)[O-])c1	n	65	n	x	x	n
CCOc1nsc(OCC)n1	n	n	n	n	n	n
CCCCC(=O)NC(=S)NNC(=O)c1ccc(Cl)cc1Cl	n	111	n	n	n	n
Cc1nc2ccccc2nc1N/N=C/c1ccc(O)cc1	7.8	n	n	n	n	n
CC(C)(C)c1cc(C(=O)O)nn1-c1ccccc1	n	n	n	n	n	68
SMILES	VIM-2 inh	CRFBP-R2 agonist	IMP-1 inhibitor	TRPML3 ag	zfTRPN1 agonist	CRFR2-BP antag
CC(C)N1C(=O)S/C(=C/c2ccc3c(c2)n(C)c(=O)n3C)C1=O	n	n	n	n	n	n
O=C(OCn1nnc2ccccc2c1=O)c1cccc(S(=O)(=O)N2CCOCC2)c1	x	n	x	x	x	n
CCOC(=O)N1CCN(C(=S)NC(=O)/C=C/c2ccc(C)cc2)CC1	n	n	n	x	x	n
COc1ccc(/C=N/N2CCN(c3ccc(Cl)cc3)CC2)cc1O	n	n	n	x	x	n
CCOC(=O)C1(CCCc2ccccc2)CCN(C(=O)CN2C(=O)CSC2=O)CC1	n	n	n	n	n	n
C=CC[C@@H](CC(=O)NCCO)C(=O)NC[C@H](OC(=O)[C@@H](CC=C)Cc1ccc(F)cc1)c1ccccc1	x	n	x	x	x	n
CCCCC1CCC(C(=O)NCC(c2ccco2)N2CCOCC2)CC1 (stereo not drawn)	n	x	n	x	x	x
O=C(CNC(=O)c1ccccc1Cl)NCCc1cccs1	x	n	x	x	x	n
Cc1ccc(C)c(NC(=O)c2ccccc2O)c1	n	62	n	n	n	n
CCN(C(=O)c1ccccc1)c1ccc([N+](=O)[O-])cc1	n	n	n	n	n	n
O=c1c(=O)n(O)c2ccccc2n1O	n	n	11	n	n	n
N#C/C(=C\c1ccc(N2CCOCC2)o1)C(=O)NC1CCCCC1	n	96	n	n	n	n
COCCCNCCCOc1ccc(C(C)(C)c2ccccc2)cc1	n	n	n	n	n	n
Cc1occc1C(=O)NNC(=S)NC(=O)COc1ccc(Cl)cc1Cl	n	230	n	x	x	n
CC(C)[C@@H](N)C(=O)N/N=C/c1ccc2nccnc2c1	n	n	n	n	n	n
CCOc1ccccc1OCCCC(=O)N1CCN(S(=O)(=O)c2ccccc2C#N)CC1	x	n	x	x	x	n
Cc1ccc(CN2CCSc3ccc(C(=O)N4CCN(c5ncccn5)CC4)cc32)cc1	n	n	n	n	n	62
N=c1c(C(=O)NCC2CCCO2)cc2c(=O)n3ccccc3nc2n1Cc1ccc(F)cc1 (stereo not drawn)	9.7	n	n	x	x	n
COc1ccc(S(=O)(=O)NC(CC(C)C)C(=O)NC(C)c2cccs2)cc1 (stereo not drawn)	x	n	x	x	x	n
COc1ccc(/C(=C/Nc2cccc(Br)c2)C(C)=O)cc1OC	9.9	n	n	n	n	n
CCC(C)N1CC(=O)N2C(c3ccc(OC)cc3OC)c3[nH]c4ccccc4c3C[C@H]2C1=O (stereo partly drawn)	n	n	n	x	x	n
CC(=O)c1nc(N2C(=O)CC(Cc3cccc(C)c3)C2=O)sc1C (stereo not drawn)	n	n	17	n	n	n
CCCP(=O)(CC(=O)N(CC)CC)c1ccccc1 (stereo not drawn)	n	n	n	n	n	57.7
NC(=O)c1cccc([N+](=O)[O-])c1	x	n	x	x	x	n
CCN1CCN(C(=O)Cn2nc(C)c3sc4ccccc4c3c2=O)CC1	9.3	n	n	x	x	n
SMILES	VIM-2 inh	CRFBP-R2 agonist	IMP-1 inhibitor	TRPML3 ag	zfTRPN1 agonist	CRFR2-BP antag
NC(=O)SC/C(=N\S(=O)(=O)c1ccccc1)Nc1ccccc1	n	n	n	n	n	n
O=c1c2ccccc2oc2cc(Br)ccc12	x	n	x	x	x	n
Cc1ccc(S(=O)(=O)N2CCC(=O)N(C(COCc3ccc(Cl)cc3)C(C)C)CC2)cc1 (stereo not drawn)	n	n	n	14	n	n
CCOC(=O)c1cnc2c(Cl)cccc2c1NCCN1CCOCC1	n	n	n	n	n	n
Nc1nc2n(n1)C(c1cccc(Br)c1)CC(c1ccc(F)cc1)N2 (stereo not drawn)	n	54	n	n	n	n
Cn1c2c(c(=O)n1-c1ccccc1)CSCC2	x	n	x	x	x	n
